Experimental data from ChEMBL document CHEMBL1153950, “The synthesis and biological evaluation of some caffeic acid amide derivatives: E-2-cyano-(3-substituted phenyl)acrylamides” (Bioorg Med Chem Lett, 2009).
≈ marks a conversion by molar mass, not a printed value.

Legend:
BGC-823 = experiment: Antitumor activity against human BGC823 cells by MTT assay; format: functional, cell-based
Procedure, shortened: (§1)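 Screened in vitro by MTT assay on human gastric carcinoma BGC-823, nasopharyngeal carcinoma KB and hepatoma BEL-7402 cell lines; cis-diamminedichloroplatinum (DDP) served as positive control.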

Bel-7402 = experiment: Antitumor activity against human Bel7402 cells by MTT assay; format: functional, cell-based; procedure, shortened: as §1
KB = experiment: Antitumor activity against human KB cells by MTT assay; format: functional, cell-based; procedure, shortened: as §1
[1] = molecular target: Acetylcholinesterase (Homo sapiens) (UniProt P22303); experiment: Inhibition of acetylcholinesterase at 25 uM
Chain of Acetylcholinesterase (Homo sapiens) (P22303 whole entry): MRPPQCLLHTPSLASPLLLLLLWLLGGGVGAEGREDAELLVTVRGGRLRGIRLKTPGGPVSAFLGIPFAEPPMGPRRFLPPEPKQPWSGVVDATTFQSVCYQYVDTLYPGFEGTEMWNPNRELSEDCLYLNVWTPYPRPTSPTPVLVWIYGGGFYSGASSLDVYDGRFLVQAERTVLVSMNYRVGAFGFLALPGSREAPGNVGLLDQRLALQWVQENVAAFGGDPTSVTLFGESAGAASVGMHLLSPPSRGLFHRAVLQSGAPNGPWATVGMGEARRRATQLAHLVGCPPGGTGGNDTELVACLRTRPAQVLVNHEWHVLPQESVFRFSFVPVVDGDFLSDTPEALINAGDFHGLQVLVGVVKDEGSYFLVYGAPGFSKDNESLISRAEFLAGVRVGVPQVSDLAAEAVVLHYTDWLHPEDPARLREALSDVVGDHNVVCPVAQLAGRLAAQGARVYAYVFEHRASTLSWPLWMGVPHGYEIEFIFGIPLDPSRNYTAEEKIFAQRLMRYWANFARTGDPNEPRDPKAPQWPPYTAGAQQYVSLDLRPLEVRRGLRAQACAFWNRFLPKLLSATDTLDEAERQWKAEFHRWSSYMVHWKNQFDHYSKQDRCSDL

SMILES | IC50 (BGC-823) [µg/mL] | IC50 (Bel-7402) [µg/mL] | IC50 (KB) [µg/mL] | inhibition [1] [%]
COc1c(O)ccc(/C=C(\C#N)C(=O)Nc2cccc(Cl)c2)c1[N+](=O)[O-] | > 100 | 65.3 (≈ 175 µM) | > 100 | 2.19
N#C/C(=C\c1cc(O)c(O)c([N+](=O)[O-])c1)C(=O)N1CCOCC1 | > 100 | > 100 | > 100 | 3
N#C/C(=C\c1cc(O)c(O)c([N+](=O)[O-])c1)C(=O)Nc1cccc(Cl)c1 | > 100 | 40.1 (≈ 111 µM) | 72.7 (≈ 202 µM) | 4.37
N#C/C(=C\c1cc(O)c(O)c([N+](=O)[O-])c1)C(N)=O | > 100 | > 100 | > 100 | 1.09
COc1cc(/C=C(\C#N)C(=O)Nc2cccc(Cl)c2)cc([N+](=O)[O-])c1O | 26.1 (≈ 69.8 µM) | 21.1 (≈ 56.5 µM) | 56.6 (≈ 151 µM) | 1.64
N#C/C(=C\c1cc(O)c(O)c([N+](=O)[O-])c1)C(=O)Nc1ccccc1Cl | 10.5 (≈ 29.2 µM) | 24 (≈ 66.7 µM) | 37.4 (≈ 104 µM) | 0.95
COc1ccc(NC(=O)/C(C#N)=C/c2cc(O)c(O)c([N+](=O)[O-])c2)cc1 | 45.4 (≈ 128 µM) | > 100 | 29.2 (≈ 82.2 µM) | 4.64
N#C/C(=C\c1cc(O)c(O)c([N+](=O)[O-])c1)C(=O)N1CCCCC1 | > 100 | > 100 | > 100 | 0.27
N#C/C(=C\c1cc(O)c(O)c([N+](=O)[O-])c1)C(=O)N(c1ccccc1)c1ccccc1 | > 100 | 56.2 (≈ 140 µM) | 104 (≈ 259 µM) | 7.38
Cc1cccc(NC(=O)/C(C#N)=C/c2cc(O)c(O)c([N+](=O)[O-])c2)c1 | 5.6 (≈ 16.5 µM) |  |  | 2.73
